MsrA act – activators of bovine methionine sulfoxide reductase A; purified bovine MsrA, absorbance read-out; activation, % at 10.6 µM; 360,000 compounds, 0.3% hits; AID 602163; in the data active = activation above about 7.5%;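 also: 0% = vehicle and 100% = reference activator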
MsrA inh – inhibitors of bovine MsrA | purified bovine MsrA, absorbance read-out | inhibition, % at 15.5 µM | 360,000 compounds, 0.75% hits; in the data active = inhibition above about 4.5%;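 also: 0% = vehicle wells with enzyme and 100% = reference inhibitor wells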
Tb MetRS inh – Trypanosoma brucei MetRS inhibition | purified T. brucei MetRS, ATP depletion, Kinase-Glo luminescence | inhibition, % at 11.9 µM | 360,000 compounds, 0.4% hits;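 active = inhibition above a per-plate cutoff of the control wells' mean inhibition plus 3 SD, cut at about 5.5% in these data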;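 also: 0% = DMSO wells median and 100% = median of wells with control inhibitor compound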
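Assay system: T. brucei methionyl-tRNA synthetase, purified | Medium: HEPES buffer with MgCl2, KCl, DTT, spermine, BSA, pyrophosphatase | Compound: 11.9 µM single point | Incubation: 15 min enzyme-compound preincubation, 2 h reaction, 10 min detection, 25 °C | Measured by: Kinase-Glo luciferase luminescence reporting remaining unconsumed ATP | Measure: % inhibition normalized to control-well medians | Replication: Singlicate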
procasp7 counter – activates human procaspase-7, counter-screen for procaspase-3 activators. P55210. 330,000 compounds, 0.093% hits. AID 463210. activation, % at 8.5 µM. recombinant procaspase-7, Ac-DEVD-pNA absorbance 405 nm; D23A/D198A/D206A triple mutant, cannot self-cleave; scale: DMSO 0, 5 µM enzyme 100;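 active = percent activation above the screen-wide mean plus 3 SD, cut at about 25% in these data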
Target sequence (P55210 whole entry D23A/D198A/D206A): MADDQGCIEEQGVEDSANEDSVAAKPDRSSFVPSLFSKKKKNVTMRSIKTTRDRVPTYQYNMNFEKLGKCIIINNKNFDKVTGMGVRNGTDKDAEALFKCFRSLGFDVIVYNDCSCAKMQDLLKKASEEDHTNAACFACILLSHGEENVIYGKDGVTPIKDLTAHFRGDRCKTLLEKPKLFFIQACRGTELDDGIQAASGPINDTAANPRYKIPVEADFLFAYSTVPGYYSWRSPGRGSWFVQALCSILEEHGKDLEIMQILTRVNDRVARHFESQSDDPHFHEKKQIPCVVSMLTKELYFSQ
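Assay system: Uncleavable procaspase-7 mutant enzyme / Input: 2 µM procaspase-7 mutant as dispensed / Dosing: single nominal 8.5 µM compound dose, 0.8% DMSO final / Timing: 1 h enzyme–compound preincubation and 2 h substrate reaction, both 25 °C / Detection: p-Nitroaniline absorbance at 405 nm, read at 0 and 120 min / Replication: singlicate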
procasp3 activ – procaspase-3 (human) activation; P42574; recombinant procaspase-3 D3A, Ac-DEVD-pNA absorbance 405 nm; activation, % at 8.5 µM; 330,000 compounds, 0.11% hits; AID 463141;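 active = activation above the mean of all tested compounds plus 3 SD, cut at about 21% in these data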;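 also: 0% = DMSO alone and 100% = DMSO wells spiked with extra 5 µM PC-3 D3A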
Target sequence (P42574 whole entry D9A/D28A/D175A): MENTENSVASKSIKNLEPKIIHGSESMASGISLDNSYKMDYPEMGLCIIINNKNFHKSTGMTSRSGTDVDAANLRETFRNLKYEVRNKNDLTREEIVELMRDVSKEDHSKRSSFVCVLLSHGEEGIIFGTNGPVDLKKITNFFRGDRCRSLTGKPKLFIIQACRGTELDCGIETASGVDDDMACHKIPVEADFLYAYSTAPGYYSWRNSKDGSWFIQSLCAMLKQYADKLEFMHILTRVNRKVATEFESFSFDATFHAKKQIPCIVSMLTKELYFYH
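Assay system: Procaspase-3 D3A mutant, all three cleavage aspartates alanine. Buffer or medium: Zinc-free HEPES saline buffer with Triton X-100. Times: 1 h compound preincubation, 2 h substrate hydrolysis at 25 °C. Measured by: 405 nm absorbance of p-nitroaniline, reads at 0 and 120 min. Read-out basis: percent activation relative to control range. Replicates: singlicate.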
MsrA activ conf – confirmation of bovine methionine sulfoxide reductase A activators | shares compounds with MsrA act | purified bovine MsrA, absorbance read-out | 1,000 compounds, 12% hits | activation, % at 10.6 µM; in the data active = activation above about 4%;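 also: enzyme coupled to thioredoxin and thioredoxin reductase with NADPH; 0% = vehicle wells and 100% = reference activator wells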
The depositor's hits bear a star; . = no result given. Most compounds without a hit are left out; they make up all but 1.5% or so of the library.

SMILES	MsrA act	MsrA inh	Tb MetRS inh	procasp7 counter	procasp3 activ	MsrA activ conf
CCOC(=O)[C@H]1[C@H]2COc3ccc(OC)cc3[C@@H]2N2C(=O)CN(Cc3ccc(OC)cc3)C(=O)[C@@]12C	-2.5	-0.3	0.5	5.6	6.3	.
CC(C(=O)N1CCCCC1)n1ncn2cccc2c1=O (centres undefined)	19.8*	-0.1	-0.4	-4.5	-7.2	-0.1
N#C/C(=N\Nc1ccc(S(=O)(=O)N2CCCCCC2)cc1)C(N)=S	-6.6	2.0	0.2	-23.8	-30.8	.
COC(=O)N1C[C@H](OCc2ccc3c(c2)OCO3)[C@H]2C[C@@H]1c1ccccc1O2	.	0.1	.	.	.	.
CSc1ccc(C(=O)NCC2CCN(C(=O)C(=O)c3cc4ccccc4o3)CC2)cc1	.	1.8	.	.	.	.
O=C(c1ccc2c(=O)n(C3CCCC3)c(=S)[nH]c2c1)N1CCN(C2CCCCC2)CC1	-2.6	-0.2	0.0	7.8	-3.4	.
COc1ccc(-c2c(C)nn3c(N4CCN(Cc5ccccc5)CC4)cc(C)nc23)cc1OC	8.3*	-0.4	0.3	-2.4	1.5	0.1
Cc1onc(-c2c(F)cccc2Cl)c1-c1ncc(-c2ccc(Cl)cc2)o1	.	-0.6	.	.	.	.
CC(C)C[C@H]1COc2cc(NCc3ccc(Cl)c(Cl)c3)ccc2S(=O)(=O)N1	.	-0.3	.	.	.	.
O=C(C1CC(=O)N(c2ccc3c(c2)OCCO3)C1)N1CCN(c2ccccc2)CC1 (centres undefined)	9.4*	-0.1	-0.2	-6.4	5.8	0.4
C[C@H](O)[C@@H]1C(=O)N2CCc3c([nH]c4c(-c5ccccc5)cccc34)[C@@H]2C[C@@H]1N(C)CC1CCCCC1	.	0.5	.	.	.	.
COc1ccc(CNc2nc(NCc3ccc(OC)cc3)n(C(=O)c3ccccc3[N+](=O)[O-])n2)cc1	2.4	-0.1	-0.2	4.8	-2.8	.
COc1ccc(NS(=O)(=O)c2cc(C)ccc2NC(=O)c2cc(C)oc2C)cc1	9.3*	-0.7	-0.6	11.8	2.3	-0.7
O=C(CCCCCn1c(=S)[nH]c2ccc(Br)cc2c1=O)NCC1CCCO1 (centres undefined)	-4.0	0.6	1.1	-6.6	1.6	.
Cc1ccc(C2=NS(=O)(=O)N(C)C(C(=O)NCc3ccccc3)=C2)cc1	-2.5	3.3	4.7	0.7	8.7	.
COC(=O)/C=C1\Nc2ccc(Cl)cc2C(=O)NC1=O	.	-0.1	.	.	.	.
Nn1c(SCC(=O)NC2CCCc3ccccc32)nnc1-c1cccs1 (centres undefined)	8.7*	1.0	-0.8	11.7	2.9	0.3
NC(=O)c1c(N)[nH]c(C(=O)c2ccccc2)c1-c1ccc2c(c1)OCO2	.	0.5	.	.	.	.
O=C(NC(=O)c1cccc(F)c1)OC[C@@H]1CCCN2CCCC[C@H]12	8.8*	-0.7	-0.4	2.6	2.3	-2.5
Cc1ccc(-c2noc(COc3ccccc3C)n2)cc1	8.1*	1.3	0.4	16.4	4.8	-2.8
COc1cc(NC(=O)c2cc(OC)c(OC)c(OC)c2)c(OC)cc1NC(=O)CN1CCCCC1	8.4*	0.7	-0.6	7.0	1.2	-0.5
COc1ccc(C/C(N)=N/n2cnnc2)cc1	-2.0	0.1	-0.1	6.4	12.6	.
COc1ccc(C2CC(=O)C(c3ccc4ccccc4c3)=CN2Cc2ccccc2)cc1 (centres undefined)	.	1.1	.	.	.	.
COc1cc(-c2c(C(=O)c3ccccc3)[nH]c(N)c2C(=O)NCCc2c[nH]c3ccccc23)ccc1F	.	0.7	.	.	.	.
COc1ccc(N2CC(C(=O)OCC(=O)Nc3cc(C)on3)CC2=O)cc1 (centres undefined)	8.0*	0.0	-0.2	1.3	3.3	-3.1
SMILES	MsrA act	MsrA inh	Tb MetRS inh	procasp7 counter	procasp3 activ	MsrA activ conf
CCC(C)[C@H](NC(=O)N1CCC(C)CC1)C(=O)OC (some centres undefined)	13.9*	0.6	-0.2	-5.2	-7.6	0.8
COC(=O)[C@]12C[C@H](CC(=O)NCCCN3CCCC3=O)C(=O)N(CCC3=CCCCC3)C1=C[C@H](COCc1ccccc1)O[C@@H]2C	.	0.6	.	.	.	.
N#Cc1cnn(-c2ccc([N+](=O)[O-])cc2[N+](=O)[O-])c1N	8.3*	-0.4	-0.1	.	.	1.5
COc1ccc(Cn2c(C)c(CC(=O)Nc3ccc(Oc4cccnc4)c(C)c3)c3ccccc32)cc1	.	0.5	.	.	.	.
Fc1ccc(-c2nnc(SCc3ncc(-c4ccccc4)o3)n2CC2CCCO2)cc1 (centres undefined)	11.3*	0.3	-0.5	5.7	4.3	2.3
CNC[C@@H]1OCc2ccccc2-c2c(n(C)c3ccccc23)C(=O)N([C@@H](C)CO)C[C@@H]1C	.	2.4	.	.	.	.
O=C(NCCN1CCOCC1)c1ccccc1Cl	16.9*	-0.5	-0.8	.	.	-0.8
O=C(COC(=O)c1cc(-c2ccccc2)nc2ccccc12)NC1CC1	-8.4	1.8	-0.5	-3.2	2.8	.
OCCCCCCNc1ccc(CCO)cc1	8.6*	-0.6	0.3	.	.	0.1
O=C(CN1C2=NCCN2c2ccccc21)c1ccc2c(c1)OCO2	0.5	-0.5	0.7	-2.3	5.8	.
O=C(CNc1cccc2ccccc12)N/N=C/c1ccc(C(=O)O)cc1	-5.0	0.9	-0.7	-0.9	3.6	.
CC(C)COC(=O)c1ccc(N2C(=O)c3ccccc3C2=O)cc1	7.9*	-1.3	-0.2	1.1	1.1	5.5*
COc1ccccc1C1CC(c2cccs2)=Nc2ccccc2S1 (centres undefined)	4.6	2.4	-0.2	-34.6	-30.5	.
COc1ccccc1CNC(=O)CCNC(=O)Cn1cnc2ccccc2c1=O	8.8*	-0.6	-0.3	5.1	-4.7	-0.2
COc1ccc(NC(=O)COC(=O)Cc2coc3cc(OC)ccc23)c(OC)c1	8.0*	-0.1	-0.1	-2.1	0.2	-1.0
CCNC(=O)N(C)c1nncnc1C(=O)NC	21.1*	-0.8	-0.5	.	.	-1.6
O=C(C1CCN(S(=O)(=O)N2CCOCC2)CC1)N1CCN(c2ccccc2)CC1	10.2*	0.0	0.1	10.3	3.2	-1.7
CCCn1c(=O)c2ccccc2n2c(SCC(=O)c3ccccc3)nnc12	12.3*	-0.1	-0.2	-7.8	3.0	-3.3
CCCOC(=O)c1ccc(NC(=O)CN(C)Cc2cccs2)cc1	9.9*	-0.3	0.1	-0.5	0.2	0.6
Cc1ccc2[nH]c3c(c2c1)CN(C(=O)CN1CCN(c2ccccn2)CC1)CC3	10.4*	-0.8	0.7	-3.4	-5.7	4.0*
O=C1c2ccccc2-c2nnc(-c3ccccc3)cc21	9.4*	-0.4	-0.1	1.9	2.1	4.0*
COc1ccc(-c2noc(N3CCC(C(=O)NCCCN4CCCC(C)C4)CC3)n2)cc1 (centres undefined)	8.7*	-0.7	-0.4	13.3	3.7	0.2
CC(C)(C)S(=O)(=O)N1C[C@@H]2CC(=O)C=C2[C@H]1CCO	.	0.6	.	.	.	.
COc1ccc(C2CC(=O)C(c3cccc(C)c3)=CN2Cc2ccccc2)cc1 (centres undefined)	.	4.2	.	.	.	.

High-throughput results from PubChem.
